Active and inactive are the calls of the source. The calls are words filed in the database; no cut-off is given here.

23 compounds from ChEMBL document CHEMBL3352779, “Synthesis and biological evaluation of 4-aza-2,3-dihydropyridophenanthrolines as tubulin polymerization inhibitors” (Bioorg Med Chem Lett, 2014) can be followed below.

For test [1], the system named is HeLa. Put plainly: Antiproliferative activity against human HeLa cells after 48 hrs by SRB assay. In kind it is functional. In outline:
(§1)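 Sulforhodamine B growth assay run on MIAPACA, MCF-7 and HeLa human cancer lines, with etoposide and podophyllotoxin as positive controls. Potency expressed as GI₅₀.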
On the technique in general: Sulforhodamine B stains cellular protein and so reports cell mass.

Test [2] has as its system MCF7. In words: Antiproliferative activity against human MCF7 cells after 48 hrs by SRB assay. In kind it is functional. Summed up:
as §1

Test [3] is described as follows: (§2) Antiproliferative activity against human MiaPaCa cells after 48 hrs by SRB assay. In kind it is functional. The settings on record: MIA PaCa-2, 48 h. In outline:
as §1

Test [4] relates to MiaPaCa. The test is described as §2. In kind it is functional. Summed up: as §1
The test system of test [5] is HeLa. In words: Disruption of microtubule network in human HeLa cells at 5 uM after 24 hrs by immunohistochemistry. In kind it is cell-based. Summed up: (§3)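 HeLa cells exposed to 5 µM for 24 h, then fixed and stained with anti-tubulin antibody, with DAPI counterstain. Merged tubulin/DAPI fluorescence images examined for microtubule network and nuclear condensation.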

Test [6] has as its system HeLa. In words: Mitotic arrest in human HeLa cells assessed as cell rounding at 5 uM after 24 hrs by immunohistochemistry. In kind it is functional, cell-based. In outline: as §3
In test [7] the target is T1, Tubulin (Homo sapiens) (UniProt P68371+Q9H4B7+P0DPH7+P68366+Q13509+Q71U36+P04350+Q3ZCM7+P07437+P68363+Q9BQE3+Q6PEY2+Q13885+Q9BVA1+Q9BUF5). In words: Inhibition of tubulin polymerization in human HeLa cells assessed as increase of tubulin soluble fraction at 5 uM after 24 hrs by immunoblot analysis. In kind it is cell-based. Summed up:
(§4)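 HeLa cells treated at 5 µM for 24 h, then permeabilized. Soluble and polymerized tubulin fractions collected separately and analysed by immunoblotting, with DMSO-treated cells as control.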

The target of test [8] is Tubulin (Bos taurus, UniProt Q6B856+Q862L2+Q862F3). In words: Inhibition of bovine brain tubulin polymerization measured for 1 hr at 1 min intervals by fluorescence assay.
In test [9] the test system is HeLa. Put plainly: Cell cycle arrest in human HeLa cells assessed as accumulation of cells at G2/M phase at 5 uM after 24 hrs by FACS analysis (Rvb =33.25 %). In kind it is functional. Background: Flow cytometry measures light scatter and fluorescence of single cells or particles in a stream.
The target in test [10] is T1, Tubulin (Homo sapiens). In words: Induction of tubulin polymerization in human HeLa cells assessed as increase of tubulin polymerized fraction at 5 uM after 24 hrs by immunoblot analysis. In kind it is cell-based. In outline:
as §4
A general note: A western blot detects proteins with antibodies after separation by electrophoresis.

As to `COc1ccc(C2C3=C(COC3=O)Nc3c2c2cccnc2c2ncccc32)cc1` (stereo not given), the GI50 in [1] turned out to be 4.2 µM; in [2] (MCF7, 48 h), 4.6 µM; in test [3], 3.4 µM.
The corresponding values for `O=C1OCC2=C1C(c1ccc(O)c(Cl)c1)c1c(c3cccnc3c3ncccc13)N2` (stereo not given) are 0.3 µM, 7.7 µM and 0.9 µM.
Compound `O=C1OCC2=C1C(c1cc(Cl)ccc1O)c1c(c3cccnc3c3ncccc13)N2` (stereo not given) came in with a GI50 in [1] of 0.3 µM. The GI50 result in [2] and in test [4] was “inactive” in each case.
With `COc1cc(C2C3=C(COC3=O)Nc3c2c2cccnc2c2ncccc32)cc(OC)c1OC` (stereo not given), the GI50 in test [1] turned out to be 0.1 µM; in test [2] (MCF7, 48 h) it was 1.7 µM; in test [3] it was 2.8 µM.
`O=C1OCC2=C1C(c1cc(F)c(F)c(F)c1)c1c(c3cccnc3c3ncccc13)N2` (stereo not given) displayed a GI50 in test [1] of 2.5 µM. The GI50 entry in [2] and in test [4] was “inactive” in each case.
For `COc1ccc(F)c(C2C3=C(COC3=O)Nc3c2c2cccnc2c2ncccc32)c1` (stereo not given), the GI50 is less than 0.01 µM in [1]; 0.01 µM in test [2] (MCF7, 48 h); 0.02 µM in test [3]. The outcome in test [5] and in [6] was Active. In [7], the inhibition result was “Active”. Also, in test [8], the IC50 was determined as 0.83 µM. Also, in test [9], the Activity is listed as 82.04%.
As for `CC(=O)O[C@H]1C(=O)[C@@]2(C)[C@H]([C@H](OC(=O)c3ccccc3)[C@]3(O)C[C@H](OC(=O)[C@H](O)[C@@H](NC(=O)c4ccccc4)c4ccccc4)C(C)=C1C3(C)C)[C@]1(OC(C)=O)CO[C@@H]1C[C@@H]2O`, the outcome in test [10] was Active.
For `O=C1OCC2=C1C(c1ccc(F)c(F)c1)c1c(c3cccnc3c3ncccc13)N2` (stereo not given), the GI50 in [1] is 0.03 µM; in [2] (MCF7, 48 h) it was less than 0.01 µM; in test [3], 0.5 µM. Besides, the result in [5] and in test [6] was Active. In test [7], the inhibition entry was “Active”. The IC50 in test [8] amounted to 0.92 µM. The Activity in [9] was determined as 76.44%.
Turning to `COc1cc([C@@H]2c3cc4c(cc3[C@@H](O[C@@H]3O[C@@H]5CO[C@@H](C)O[C@H]5[C@H](O)[C@H]3O)[C@H]3COC(=O)[C@H]23)OCO4)cc(OC)c1O` [ETOPOSIDE], the GI50 amounted to 0.64 µM in [1]; 0.25 µM in test [2] (MCF7, 48 h); 1.3 µM in test [3].
For the compound `COc1ccc(OC)c(C2C3=C(COC3=O)Nc3c2c2cccnc2c2ncccc32)c1` (stereo not given), the GI50 is less than 0.01 µM in test [1]; 8.4 µM in [2] (MCF7, 48 h); 0.1 µM in [3]. The compound further had a half-maximal inhibitory concentration (IC50) in test [8] of 2 µM. In addition, the Activity in test [9] is listed as 73.77%.
Turning to `COc1cc([C@@H]2c3cc4c(cc3[C@H](O)[C@H]3COC(=O)[C@H]23)OCO4)cc(OC)c1OC` [PODOFILOX], the GI50 came to 0.71 µM in test [1]; 0.23 µM in test [2] (MCF7, 48 h); 0.5 µM in test [3]. Besides, the inhibition entry in test [7] is “Active”.
Take `O=C1OCC2=C1C(c1ccc(F)cc1)c1c(c3cccnc3c3ncccc13)N2` (stereo not given): in [1], halving of growth (GI50) required 0.15 µM. Also, the GI50 entry in test [2] and in [4] was “inactive” in each case.
With `COc1cc(C2C3=C(COC3=O)Nc3c2c2cccnc2c2ncccc32)cc(OC)c1O` (stereo not given), the GI50 was 1.7 µM in [1]; 2.1 µM in test [2] (MCF7, 48 h); 0.1 µM in test [3].
In the case of `O=C1OCC2=C1C(c1cccc(Cl)c1)c1c(c3cccnc3c3ncccc13)N2` (stereo not given), the GI50 entry in test [1] and in [2] was “inactive” in each case. This compound also returned a GI50 in [3] of 13.6 µM.
In the case of `Cc1cccc(C2C3=C(COC3=O)Nc3c2c2cccnc2c2ncccc32)c1O` (stereo not given), the concentration for 50% growth inhibition (GI50) in test [1] worked out at 0.2 µM; in [2] (MCF7, 48 h), 10.3 µM; in test [3], 0.5 µM.
Taken in the same sequence, the figures for `O=C1OCC2=C1C(c1ccc(O)c(Br)c1)c1c(c3cccnc3c3ncccc13)N2` (stereo not given) were less than 0.01 µM, 7.6 µM and 2 µM.
Take `COc1ccc(C2C3=C(COC3=O)Nc3c2c2cccnc2c2ncccc32)cc1OC` (stereo not given): the GI50 in test [1] amounted to 0.04 µM; in test [2] (MCF7, 48 h), 4.6 µM; in [3], 5.9 µM.
Taken in the same sequence, the figures for `COc1ccc(C2C3=C(COC3=O)Nc3c2c2cccnc2c2ncccc32)c(OC)c1OC` (stereo not given) were 0.16 µM, 8.2 µM and 3.7 µM.
Taken in the same sequence, the figures for `COc1ccc(C2C3=C(COC3=O)Nc3c2c2cccnc2c2ncccc32)cc1F` (stereo not given) were 0.8 µM, 6.4 µM and 1.2 µM.
`Cc1ccc(O)c(C2C3=C(COC3=O)Nc3c2c2cccnc2c2ncccc32)c1` (stereo not given): the GI50 in test [1] stood at 0.6 µM; in test [3], 1.9 µM. Besides, the GI50 result in test [2] is “inactive”.
With `O=C1OCC2=C1C(c1ccc(C(F)(F)F)cc1)c1c(c3cccnc3c3ncccc13)N2` (stereo not given), the GI50 was 2.6 µM in test [1]; 0.06 µM in test [2] (MCF7, 48 h); 0.7 µM in [3].
The corresponding values for `COc1ccc(C2C3=C(COC3=O)Nc3c2c2cccnc2c2ncccc32)c(O)c1` (stereo not given) are 7 µM, 9.7 µM and 9.8 µM.
Taken in the same sequence, the figures for `O=C1OCC2=C1C(c1cc(Br)ccc1O)c1c(c3cccnc3c3ncccc13)N2` (stereo not given) were 1.76 µM, 9.2 µM and 5.4 µM.

As a reminder, the GI50 is the concentration that inhibits growth by half. What is called IC50 is the concentration that inhibits the measured activity by half. A lower IC50 goes with greater potency.
